Laboratory results as given in ChEMBL document CHEMBL1156339, “A virtual screening hit reveals new possibilities for developing group III metabotropic glutamate receptor agonists” (J Med Chem, 2010).
The source made the active and inactive calls. The rule behind the calls is not given here.

Tests used:
[1] = target: Metabotropic glutamate receptor 4 (Rattus norvegicus) (UniProt P31423); test: Agonist activity at rat mGlu4 receptor expressed in HEK293 cells co-transfected with G-protein alpha and EAAC1 assessed as increase in intracellular inositol phosphate accumulation at 100 uM after 1 hr by scintillation counting; format: functional, cell-based
[2] = target: T1, Metabotropic glutamate receptor 4 (Rattus norvegicus, UniProt P31423); test: Agonist activity at rat mGlu4 receptor expressed in HEK293 cells co-transfected with G-protein alpha and EAAC1 assessed as increase in intracellular inositol phosphate accumulation after 1 hr by scintillation counting; format: functional, cell-based
How it was run: (§1)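 Rat receptor, chimeric G-protein alpha subunit and EAAC1 electroporated into HEK293 cells and grown 24 h in polyornithine-coated plates in glutamate/glutamine-free medium. Labelled overnight with 3H-myoinositol from 6 h post-transfection. Ambient glutamate degraded with glutamate-pyruvate transaminase, then agonist applied 30 min. Lysis 1 h in cold 0.1 M formic acid. 3H-IP isolated on Dowex and counted. IP normalised to IP plus membrane radioactivity, triplicate; mean ± SEM of n experiments.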

[3] = target: T2, Metabotropic glutamate receptor 6 (Rattus norvegicus, UniProt P35349); test: Agonist activity at rat mGlu6 receptor expressed in HEK293 cells co-transfected with G-protein alpha and EAAC1 assessed as increase in intracellular inositol phosphate accumulation after 1 hr by scintillation counting; format: functional, cell-based; how it was run: as §1
[4] = target: T3, Metabotropic glutamate receptor 8 (Rattus norvegicus, UniProt P70579); test: Agonist activity at rat mGlu8 receptor expressed in HEK293 cells co-transfected with G-protein alpha and EAAC1 assessed as increase in intracellular inositol phosphate accumulation after 1 hr by scintillation counting; format: functional, cell-based; how it was run: as §1
[5] = target: Metabotropic glutamate receptor 2 (Rattus norvegicus, UniProt P31421); test: Agonist activity at rat mGlu2 receptor expressed in HEK293 cells assessed as increase in intracellular calcium level after 1 hr by fluorescence microplate reader; format: functional, cell-based
How it was run: (§2)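 HEK293 cells electroporated with rat receptor plus chimeric G-protein alpha subunit and EAAC1, grown 24 h in polyornithine-coated plates in glutamate/glutamine-free medium. Cells loaded 1 h at 37 °C with Fluo-4 AM in HBSS with 2.5 mM probenecid, washed. Agonist added after 20 s of recording. Fluorescence read at ex 485/em 525 nm over a concentration range, triplicate points. EC50 given as mean ± SEM of n experiments.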

[6] = target: Metabotropic glutamate receptor 1 (Rattus norvegicus) (UniProt P23385); test: Agonist activity at rat mGlu1 receptor expressed in HEK293 cells; format: functional, cell-based
How it was run: (§3)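 Receptor transiently electroporated into HEK293 cells (DMEM, 10% FCS, penicillin/streptomycin) with EAAC1 transporter, plated in 96-well plates; tested for agonist or antagonist activity coupled to PLC, read out by IP or Fluo-4 Ca2+ assays.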

[7] = target: Metabotropic glutamate receptor 5 (Rattus norvegicus) (UniProt P31424); test: Agonist activity at rat mGlu5 receptor expressed in HEK293 cells; format: functional, cell-based; how it was run: as §3
[8] = target: T2, Metabotropic glutamate receptor 6; test: Agonist activity at rat mGlu6 receptor expressed in HEK293 cells co-transfected with G-protein alpha and EAAC1 assessed as increase in intracellular calcium level after 1 hr by fluorescence microplate reader; format: functional, cell-based; how it was run: as §2
[9] = target: Metabotropic glutamate receptor 7 (Rattus norvegicus) (UniProt P35400); test: (§4) Agonist activity at rat mGlu7 receptor expressed in HEK293 cells co-transfected with G-protein alpha and EAAC1 assessed as increase in intracellular calcium level after 1 hr by fluorescence microplate reader; format: functional, cell-based
How it was run: (§5)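 Rat mGlu7 electroporated into HEK293 cells with a chimeric G-protein α subunit and EAAC1. Cells were grown 24 h on polyornithine in glutamate/glutamine-free medium, then loaded with Fluo-4 AM in HBSS with 2.5 mM probenecid for 1 h at 37 °C and washed. Agonist was added 20 s into recording, and fluorescence was read at ex 485/em 525 nm. Points were run in triplicate across a concentration series to give EC50.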

[10] = target: T3, Metabotropic glutamate receptor 8; test: (§6) Agonist activity at rat mGlu8 receptor expressed in HEK293 cells co-transfected with G-protein alpha and EAAC1 assessed as increase in intracellular calcium level after 1 hr by fluorescence microplate reader; format: functional, cell-based; how it was run: as §2
[11] = target: Metabotropic glutamate receptor 2 (Rattus norvegicus) (UniProt P31421); test: Agonist activity at rat mGlu2 receptor expressed in HEK293 cells assessed as increase in intracellular calcium level at 100 uM after 1 hr by fluorescence microplate reader; format: functional, cell-based
How it was run: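 Rat mGlu2 transiently electroporated into HEK293 cells with EAAC1. Fluo-4 AM loaded 1 h at 37 °C in HBSS with 2.5 mM probenecid. Agonist applied at 100 μM after 20 s of recording, with DCG-IV 100 μM as reference. Fluorescence read at ex 485/em 525 nm.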

[12] = target: T1, Metabotropic glutamate receptor 4; test: (§7) Agonist activity at rat mGlu4 receptor expressed in HEK293 cells co-transfected with G-protein alpha and EAAC1 assessed as increase in intracellular calcium level after 1 hr by fluorescence microplate reader; format: functional, cell-based; how it was run: as §2
[13] = target: Metabotropic glutamate receptor 8 (Rattus norvegicus) (UniProt P70579); test: as §6; format: functional, cell-based; how it was run: as §2
[14] = target: Metabotropic glutamate receptor 4 (Rattus norvegicus) (UniProt P31423); test: as §7; format: functional, cell-based; how it was run: as §2
[15] = target: T4, Metabotropic glutamate receptor 7 (Rattus norvegicus, UniProt P35400); test: as §4; format: functional, cell-based; how it was run: as §5
[16] = target: T4, Metabotropic glutamate receptor 7; test: (§8) Agonist activity at rat mGlu7 receptor expressed in HEK293 cells co-transfected with G-protein alpha and EAAC1 assessed as increase in intracellular inositol phosphate accumulation […] by scintillation counting; format: functional, cell-based
How it was run: (§9)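 Rat mGlu7 was transiently electroporated into HEK293 cells with a chimeric Gα subunit and EAAC1 and grown in glutamate/glutamine-free medium. Cells were labelled overnight with ³H-myoinositol from 6 h post-transfection, and ambient glutamate was removed with glutamate-pyruvate transaminase. Agonist was applied for 30 min, then cells were lysed 1 h in cold 0.1 M formic acid. ³H-IP was isolated on Dowex resin and eluted with 4 M formate for scintillation counting, with IP normalised to IP plus membrane counts. Triplicate points.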

Rattus norvegicus = species on record: Rattus norvegicus; test: Selectivity ratio of EC50 for rat mGlu8 receptor to EC50 for rat mGlu4 receptor
[17] = target: Metabotropic glutamate receptor 4 (Rattus norvegicus) (UniProt P31423); test: Agonist activity at rat mGlu4 receptor expressed in HEK293 cells co-transfected with G-protein alpha and EAAC1 assessed as increase in intracellular inositol phosphate accumulation […] by scintillation counting in presence of DCG4; format: functional, cell-based
[18] = target: Metabotropic glutamate receptor 7 (Rattus norvegicus) (UniProt P35400); test: as §8; format: functional, cell-based; how it was run: as §9

Metabotropic glutamate receptor 2 (Rattus norvegicus), sequence (P31421 19-872 limits assumed): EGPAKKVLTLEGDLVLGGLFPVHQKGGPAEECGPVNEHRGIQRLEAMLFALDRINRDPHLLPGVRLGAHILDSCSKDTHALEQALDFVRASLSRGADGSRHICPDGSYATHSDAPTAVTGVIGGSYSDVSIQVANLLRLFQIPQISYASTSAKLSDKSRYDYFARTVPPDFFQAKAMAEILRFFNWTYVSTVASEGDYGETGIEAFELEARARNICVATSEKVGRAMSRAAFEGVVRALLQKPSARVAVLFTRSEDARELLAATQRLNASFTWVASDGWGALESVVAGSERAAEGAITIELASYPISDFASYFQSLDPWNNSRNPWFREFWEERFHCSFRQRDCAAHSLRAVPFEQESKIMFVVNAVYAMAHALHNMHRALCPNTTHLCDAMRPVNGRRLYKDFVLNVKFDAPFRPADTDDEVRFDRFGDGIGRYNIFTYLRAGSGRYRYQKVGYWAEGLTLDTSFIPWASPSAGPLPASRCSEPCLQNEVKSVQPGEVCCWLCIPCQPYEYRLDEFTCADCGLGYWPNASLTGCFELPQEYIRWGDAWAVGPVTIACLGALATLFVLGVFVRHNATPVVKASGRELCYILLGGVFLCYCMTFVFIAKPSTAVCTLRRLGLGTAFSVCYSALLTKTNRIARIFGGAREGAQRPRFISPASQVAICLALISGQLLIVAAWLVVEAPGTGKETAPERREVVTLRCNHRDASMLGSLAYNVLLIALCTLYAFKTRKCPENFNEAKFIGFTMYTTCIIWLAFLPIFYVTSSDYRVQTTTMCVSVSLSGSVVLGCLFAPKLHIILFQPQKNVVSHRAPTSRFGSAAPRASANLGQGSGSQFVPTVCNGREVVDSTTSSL
Metabotropic glutamate receptor 1 (Rattus norvegicus), sequence (P23385 19-1199 limits assumed): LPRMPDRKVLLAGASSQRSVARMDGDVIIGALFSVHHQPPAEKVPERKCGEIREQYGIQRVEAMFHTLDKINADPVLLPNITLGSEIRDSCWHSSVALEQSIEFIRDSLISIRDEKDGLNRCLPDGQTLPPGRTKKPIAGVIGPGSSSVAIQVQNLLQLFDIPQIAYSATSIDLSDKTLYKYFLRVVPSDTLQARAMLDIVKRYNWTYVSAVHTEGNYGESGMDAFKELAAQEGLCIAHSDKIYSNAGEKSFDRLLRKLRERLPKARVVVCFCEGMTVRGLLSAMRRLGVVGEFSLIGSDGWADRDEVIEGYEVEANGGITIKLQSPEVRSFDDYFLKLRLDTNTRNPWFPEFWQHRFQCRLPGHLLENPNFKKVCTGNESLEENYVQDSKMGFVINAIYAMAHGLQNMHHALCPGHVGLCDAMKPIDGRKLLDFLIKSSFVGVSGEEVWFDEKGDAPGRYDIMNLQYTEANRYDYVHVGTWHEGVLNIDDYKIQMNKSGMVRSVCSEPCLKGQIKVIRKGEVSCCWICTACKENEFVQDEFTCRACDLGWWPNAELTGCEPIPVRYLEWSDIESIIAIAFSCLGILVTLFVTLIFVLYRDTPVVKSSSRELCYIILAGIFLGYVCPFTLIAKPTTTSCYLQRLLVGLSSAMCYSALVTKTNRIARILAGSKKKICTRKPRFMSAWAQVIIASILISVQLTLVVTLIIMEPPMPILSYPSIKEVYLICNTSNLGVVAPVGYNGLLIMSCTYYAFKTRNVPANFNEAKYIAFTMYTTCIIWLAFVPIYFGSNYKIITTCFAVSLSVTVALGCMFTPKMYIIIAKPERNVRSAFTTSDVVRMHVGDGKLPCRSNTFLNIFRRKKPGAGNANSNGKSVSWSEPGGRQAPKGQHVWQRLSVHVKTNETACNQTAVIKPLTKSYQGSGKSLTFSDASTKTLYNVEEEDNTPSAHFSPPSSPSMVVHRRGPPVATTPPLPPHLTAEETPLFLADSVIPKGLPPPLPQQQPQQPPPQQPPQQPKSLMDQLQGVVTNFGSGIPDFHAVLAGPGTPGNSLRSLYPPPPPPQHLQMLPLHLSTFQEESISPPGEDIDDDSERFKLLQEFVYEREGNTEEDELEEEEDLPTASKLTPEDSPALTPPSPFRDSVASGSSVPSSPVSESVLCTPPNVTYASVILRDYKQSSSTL
Metabotropic glutamate receptor 4 (Rattus norvegicus), sequence (P31423 whole entry): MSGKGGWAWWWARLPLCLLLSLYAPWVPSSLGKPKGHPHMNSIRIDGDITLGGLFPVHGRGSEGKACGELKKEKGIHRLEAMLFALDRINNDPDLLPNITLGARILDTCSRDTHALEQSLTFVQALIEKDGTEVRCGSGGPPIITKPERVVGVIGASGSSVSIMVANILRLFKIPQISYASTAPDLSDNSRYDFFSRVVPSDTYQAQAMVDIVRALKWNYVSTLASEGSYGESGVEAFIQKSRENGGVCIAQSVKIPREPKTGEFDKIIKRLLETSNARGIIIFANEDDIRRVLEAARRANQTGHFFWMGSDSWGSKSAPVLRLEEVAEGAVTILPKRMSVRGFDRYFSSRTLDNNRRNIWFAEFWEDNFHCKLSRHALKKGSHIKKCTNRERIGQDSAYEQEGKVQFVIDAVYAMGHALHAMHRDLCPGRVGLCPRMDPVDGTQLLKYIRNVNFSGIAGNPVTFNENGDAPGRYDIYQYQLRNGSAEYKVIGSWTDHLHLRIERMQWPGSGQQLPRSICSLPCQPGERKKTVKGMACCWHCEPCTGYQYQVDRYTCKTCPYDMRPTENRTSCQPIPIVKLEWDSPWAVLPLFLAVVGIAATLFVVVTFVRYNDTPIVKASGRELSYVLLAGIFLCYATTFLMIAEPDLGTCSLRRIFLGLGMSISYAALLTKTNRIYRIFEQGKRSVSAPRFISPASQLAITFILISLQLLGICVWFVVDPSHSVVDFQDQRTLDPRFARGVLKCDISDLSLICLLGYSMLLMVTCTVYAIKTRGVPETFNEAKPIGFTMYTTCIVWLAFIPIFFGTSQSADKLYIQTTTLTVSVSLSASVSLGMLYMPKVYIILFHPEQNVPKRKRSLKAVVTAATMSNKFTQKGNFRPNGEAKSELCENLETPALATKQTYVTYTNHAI
T1 sequence (P31423 whole entry): as above
Metabotropic glutamate receptor 5 (Rattus norvegicus), sequence (P31424 21-1203 limits assumed): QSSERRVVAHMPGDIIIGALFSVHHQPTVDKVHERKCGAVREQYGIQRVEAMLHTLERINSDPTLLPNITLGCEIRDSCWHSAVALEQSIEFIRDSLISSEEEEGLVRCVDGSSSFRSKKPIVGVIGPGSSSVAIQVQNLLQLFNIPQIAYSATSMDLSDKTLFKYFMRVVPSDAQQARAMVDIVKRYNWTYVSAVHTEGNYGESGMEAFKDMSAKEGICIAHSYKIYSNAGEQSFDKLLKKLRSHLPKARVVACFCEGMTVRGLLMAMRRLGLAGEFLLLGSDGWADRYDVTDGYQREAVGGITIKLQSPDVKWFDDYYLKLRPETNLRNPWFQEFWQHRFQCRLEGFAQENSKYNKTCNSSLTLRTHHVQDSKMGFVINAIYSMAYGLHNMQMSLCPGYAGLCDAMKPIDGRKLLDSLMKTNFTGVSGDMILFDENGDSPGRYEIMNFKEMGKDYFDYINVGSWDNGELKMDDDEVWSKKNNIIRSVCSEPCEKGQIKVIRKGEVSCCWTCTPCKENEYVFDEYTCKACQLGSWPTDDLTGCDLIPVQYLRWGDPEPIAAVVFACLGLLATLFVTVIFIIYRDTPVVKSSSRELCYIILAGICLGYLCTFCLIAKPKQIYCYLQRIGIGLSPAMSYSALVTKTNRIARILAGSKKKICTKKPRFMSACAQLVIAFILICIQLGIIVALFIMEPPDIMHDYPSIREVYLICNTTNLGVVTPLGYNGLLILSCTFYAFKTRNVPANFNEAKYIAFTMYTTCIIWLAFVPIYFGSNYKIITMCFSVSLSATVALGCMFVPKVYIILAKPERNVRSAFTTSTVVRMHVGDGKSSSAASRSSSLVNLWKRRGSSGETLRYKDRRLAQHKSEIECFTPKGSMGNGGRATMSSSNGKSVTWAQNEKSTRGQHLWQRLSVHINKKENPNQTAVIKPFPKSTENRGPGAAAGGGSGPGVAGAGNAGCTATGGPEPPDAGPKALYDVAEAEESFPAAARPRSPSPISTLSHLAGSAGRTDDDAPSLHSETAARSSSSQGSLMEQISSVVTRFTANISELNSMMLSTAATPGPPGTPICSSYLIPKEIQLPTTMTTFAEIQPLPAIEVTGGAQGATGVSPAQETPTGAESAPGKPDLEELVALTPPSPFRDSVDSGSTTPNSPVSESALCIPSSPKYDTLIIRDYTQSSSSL
T3 sequence (P70579 whole entry): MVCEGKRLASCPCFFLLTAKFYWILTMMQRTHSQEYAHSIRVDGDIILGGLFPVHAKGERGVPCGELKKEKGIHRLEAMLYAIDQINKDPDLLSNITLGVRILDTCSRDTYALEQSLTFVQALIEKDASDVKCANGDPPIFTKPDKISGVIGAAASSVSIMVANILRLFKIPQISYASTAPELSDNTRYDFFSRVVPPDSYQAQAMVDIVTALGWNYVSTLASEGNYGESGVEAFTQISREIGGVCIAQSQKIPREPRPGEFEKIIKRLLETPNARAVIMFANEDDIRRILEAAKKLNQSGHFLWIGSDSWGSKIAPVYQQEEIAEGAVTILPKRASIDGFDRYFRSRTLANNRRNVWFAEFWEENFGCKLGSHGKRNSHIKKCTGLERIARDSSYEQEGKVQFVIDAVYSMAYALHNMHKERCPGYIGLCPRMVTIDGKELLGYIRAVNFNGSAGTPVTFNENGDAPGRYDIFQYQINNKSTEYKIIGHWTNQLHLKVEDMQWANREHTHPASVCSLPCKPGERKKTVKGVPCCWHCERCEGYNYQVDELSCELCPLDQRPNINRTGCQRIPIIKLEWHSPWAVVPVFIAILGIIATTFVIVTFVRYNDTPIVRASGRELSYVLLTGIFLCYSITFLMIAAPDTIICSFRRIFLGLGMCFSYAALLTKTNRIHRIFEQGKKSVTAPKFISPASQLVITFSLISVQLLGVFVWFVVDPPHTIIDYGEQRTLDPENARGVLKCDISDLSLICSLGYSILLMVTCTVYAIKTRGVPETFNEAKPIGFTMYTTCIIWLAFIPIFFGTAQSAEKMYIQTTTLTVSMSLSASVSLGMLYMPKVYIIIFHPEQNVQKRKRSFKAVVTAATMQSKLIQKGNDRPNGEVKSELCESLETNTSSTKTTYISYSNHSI

In the case of `NC(CCP(=O)(O)CCCCC(=O)O)C(=O)O` (centres undefined), the Activity [1] is reported as “inactive”.
With `NC(CCP(=O)(O)C(CC(=O)O)C(=O)O)C(=O)O` (centres undefined) the EC50 [2] was 47 µM and the EC50 [3] was 113 µM.
With `C/C(=C\C(=O)O)C(O)P(=O)(O)CC[C@H](N)C(=O)O` (some centres undefined) the Activity [1] was “inactive”.
`N[C@@H](CCP(=O)(O)CCP(=O)(O)O)C(=O)O` gave an EC50 [2] of 88 µM and an EC50 [4] of 48 µM.
In the case of `N[C@H](C(=O)O)C1[C@@H](C(=O)O)[C@@H]1C(=O)O` (some centres undefined), the EC50 [5] is reported as 0.045 µM.
`N[C@@H](CCP(=O)(O)CCCC(=O)O)C(=O)O` was tested, and the EC50 [2] was 11.4 µM, the Activity [6] was “inactive” and the Activity [7] was “inactive”. The EC50 [8] was 44 µM, the EC50 [3] was > 100 µM and the Activity [9] was “inactive”. The EC50 [10] was 18 µM, the EC50 [4] was 19 µM and the Activity [11] was “inactive”. It also gave an EC50 [12] of 8.5 µM.
`N[C@H](CCP(=O)(O)CCC(=O)O)C(=O)O` was tested, and the EC50 [2] was 17 µM, the EC50 [3] was 99 µM and the EC50 [4] was 58 µM.
In the case of `NC(CP(=O)(O)CCC(=O)O)C(=O)O` (centres undefined), the Activity [1] is reported as “inactive”.
For `N[C@@H](CCP(=O)(O)C(CC(=O)O)C(F)(F)F)C(=O)O` (some centres undefined), the EC50 [2] was 26 µM.
`N[C@@H](CCC[PH](=O)O)C(=O)O` showed an EC50 [10] of 73 µM and an EC50 [12] of 209 µM.
`N[C@@H](CCP(=O)(O)CC(CC(=O)O)C(=O)O)C(=O)O` (some centres undefined) was tested, and the EC50 [2] was 4.6 µM, the Activity [6] was “inactive” and the Activity [7] was “inactive”. For the same molecule, the EC50 [8] was 42 µM, the EC50 [3] was 115 µM and the Activity [9] was “inactive”. The EC50 [10] was 3.5 µM, the EC50 [4] was 38 µM and the Activity [11] was “inactive”. For the same molecule, the EC50 [12] was 2.4 µM.
For `N[C@@H](CCCP(=O)(O)CCC(=O)O)C(=O)O`, the Activity [13] was “inactive” and the Activity [14] was “inactive”.
In the case of `N[C@@H](CCP(=O)(O)CC1CCOC1=O)C(=O)O` (some centres undefined), the EC50 [10] is reported as > 100 µM and the EC50 [12] is reported as 123 µM.
In the case of `N[C@@H](CCP(=O)(O)O)C(=O)O`, the EC50 [2] is reported as 0.096 µM, the EC50 [8] is reported as 1 µM and the EC50 [3] is reported as 3.3 µM. For the same molecule, the EC50 [15] was 249 µM, the EC50 [16] was 306 µM and the EC50 [10] was 0.3 µM. For the same molecule, the EC50 [4] was 0.24 µM and the EC50 [12] was 0.13 µM.
`N[C@@H](CCP(=O)(O)C(O)C(=O)O)C(=O)O` (some centres undefined) gave an EC50 [10] of 2.9 µM and an EC50 [12] of 7.2 µM.
With `N[C@@H](CCP(=O)(O)CC(Cl)C(=O)O)C(=O)O` (some centres undefined) the EC50 [2] was 3.8 µM, the Activity [6] was “inactive” and the Activity [7] was “inactive”. For the same molecule, the EC50 [5] was 49 µM, the EC50 [8] was 8.9 µM and the EC50 [15] was > 100 µM. The EC50 [10] was 8.3 µM, the EC50 [4] was 8.1 µM and the Activity [11] was “Active”. For the same molecule, the Ratio EC50 (Rattus norvegicus) was 8 and the EC50 [12] was 1 µM.
For `N[C@@H](CCP(=O)(O)/C=C/C(=O)O)C(=O)O`, the EC50 [2] was 3 µM, the Activity [6] was “inactive” and the Activity [7] was “inactive”. The EC50 [5] was 6.7 µM, the EC50 [8] was 1.1 µM and the EC50 [15] was 43 µM. For the same molecule, the EC50 [10] was 5.1 µM, the EC50 [4] was 7.2 µM and the Activity [11] was “Active”. For the same molecule, the EC50 [12] was 1 µM.
For `N[C@@H](CCP(=O)(O)C(O)C1CC1C(=O)O)C(=O)O` (single isomer, unassigned), the EC50 [2] was 18 µM and the EC50 [4] was 91 µM.
For `N[C@@H](CCP(=O)(O)CC(CCO)C(=O)O)C(=O)O` (some centres undefined), the EC50 [10] was 76 µM and the EC50 [12] was 20 µM.
Molecule `N[C@@H](CCP(=O)(O)C(CC(=O)O)CC(=O)O)C(=O)O` has an EC50 [2] of 114 µM.
In the case of `NC(CCP(=O)(O)CCC(=O)O)C(=O)O` (racemic), the EC50 [2] is reported as 7.1 µM, the EC50 [5] is reported as 52 µM and the EC50 [3] is reported as 32 µM. For the same molecule, the EC50 [4] was 20 µM, the Activity [11] was “Active” and the Activity [17] was “Dose-dependent effect”.
For `N[C@@H](CCP(=O)(O)C1COC(=O)C1)C(=O)O` (some centres undefined), the EC50 [10] was > 100 µM and the EC50 [12] was 141 µM.
With `N[C@@]1(C(=O)O)C[C@H](C(=O)O)[C@H](C(=O)O)C1` the EC50 [2] was 1.74 µM, the EC50 [3] was 10.6 µM and the EC50 [16] was 280 µM. For the same molecule, the EC50 [4] was 5.1 µM.
`N[C@@H](CCP(=O)(O)CCC(=O)O)C(=O)O` was tested, and the Activity [6] was “inactive”, the Activity [7] was “inactive” and the EC50 [8] was 6.7 µM. It also gave an EC50 [3] of 31 µM, an EC50 [15] of 89 µM and an EC50 [10] of 6.6 µM. The EC50 [4] was 7.8 µM and the EC50 [12] was 6.15 µM.
`CC(CP(=O)(O)CC[C@H](N)C(=O)O)C(=O)O` (some centres undefined) was tested, and the EC50 [2] was 12.1 µM and the EC50 [4] was 53 µM.
`N[C@@H](CCP(=O)(O)C(CC(=O)O)CP(=O)(O)O)C(=O)O` (some centres undefined) was tested, and the Activity [1] was 33%.
For `N[C@@H](CCP(=O)(O)CC(=O)O)C(=O)O`, the EC50 [2] was 2.4 µM, the Activity [6] was “inactive” and the Activity [7] was “inactive”. The EC50 [5] was 57 µM, the EC50 [8] was > 100 µM and the EC50 [3] was 131 µM. The Activity [9] was “inactive”, the Activity [18] was “inactive” and the EC50 [10] was 2.7 µM. The EC50 [4] was 0.91 µM, the Activity [11] was “Active” and the EC50 [12] was 7.4 µM.
